Reference: ChEMBL document CHEMBL4699573, “Design, Synthesis, and Pharmacological Evaluation of Analogues Derived from the PLEV Tetrapeptide as Protein-Protein Interaction Modulators of Voltage-Gated Sodium Channel 1.6” (J Med Chem, 2020)
Activity calls are given as the source filed them. The calls are words filed in the database; no cut-off is given here. Residues, ends and D or L forms follow the SMILES beside them. *: point of attachment. Adamantane1carbonyl = O=C(C12CC3CC(CC(C3)C1)C2)*; OtBu = CC(C)(C)O*

Tests used:
[1] = biological target: T1, Fibroblast growth factor 14/SCN8A (Homo sapiens) (UniProt Q9UQD0+Q92915); experiment: (§1) Modulation of recombinant human Nav1.6 C-terminal tail (1763 to 1976 residues)-FGF14 (64 to 252 residues) protein-protein interaction expressed in HEK293 cells assessed as long-term inactivation at depolarization cycle 3 at 10 uM incubated for 30 mins by cell patch clamp electrophysiology assay (reference value: 0.99 +/- 0.04); type: cell-based; conditions: filed as modulator
How it was run: (§2)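 HEK-Nav1.6 cells transiently transfected with FGF14 using Lipofectamine 2000, then exposed at least 30 min to 10 μM compound or 0.1% DMSO in the pH 7.3 HEPES extracellular solution. Whole-cell patch clamp with Cs-methanesulfonate internal solution, 70–80% capacitance and series-resistance compensation. Test steps from −100 to +60 mV. Student's t-test used.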

[2] = biological target: T2, Sodium channel protein type 8 subunit alpha (Homo sapiens, UniProt Q9UQD0); experiment: Modulation of recombinant human Nav1.6 C-terminal tail (1763 to 1976 residues) expressed in HEK293 cells assessed as long-term inactivation at depolarization cycle 2 at 10 uM incubated for 30 mins by whole cell patch clamp electrophysiology assay (reference value: 0.84 +/- 0.03); type: cell-based; conditions: filed as modulator
Target sequence in this assay (Q9UQD0 whole entry, looked up, the tested form may be a part): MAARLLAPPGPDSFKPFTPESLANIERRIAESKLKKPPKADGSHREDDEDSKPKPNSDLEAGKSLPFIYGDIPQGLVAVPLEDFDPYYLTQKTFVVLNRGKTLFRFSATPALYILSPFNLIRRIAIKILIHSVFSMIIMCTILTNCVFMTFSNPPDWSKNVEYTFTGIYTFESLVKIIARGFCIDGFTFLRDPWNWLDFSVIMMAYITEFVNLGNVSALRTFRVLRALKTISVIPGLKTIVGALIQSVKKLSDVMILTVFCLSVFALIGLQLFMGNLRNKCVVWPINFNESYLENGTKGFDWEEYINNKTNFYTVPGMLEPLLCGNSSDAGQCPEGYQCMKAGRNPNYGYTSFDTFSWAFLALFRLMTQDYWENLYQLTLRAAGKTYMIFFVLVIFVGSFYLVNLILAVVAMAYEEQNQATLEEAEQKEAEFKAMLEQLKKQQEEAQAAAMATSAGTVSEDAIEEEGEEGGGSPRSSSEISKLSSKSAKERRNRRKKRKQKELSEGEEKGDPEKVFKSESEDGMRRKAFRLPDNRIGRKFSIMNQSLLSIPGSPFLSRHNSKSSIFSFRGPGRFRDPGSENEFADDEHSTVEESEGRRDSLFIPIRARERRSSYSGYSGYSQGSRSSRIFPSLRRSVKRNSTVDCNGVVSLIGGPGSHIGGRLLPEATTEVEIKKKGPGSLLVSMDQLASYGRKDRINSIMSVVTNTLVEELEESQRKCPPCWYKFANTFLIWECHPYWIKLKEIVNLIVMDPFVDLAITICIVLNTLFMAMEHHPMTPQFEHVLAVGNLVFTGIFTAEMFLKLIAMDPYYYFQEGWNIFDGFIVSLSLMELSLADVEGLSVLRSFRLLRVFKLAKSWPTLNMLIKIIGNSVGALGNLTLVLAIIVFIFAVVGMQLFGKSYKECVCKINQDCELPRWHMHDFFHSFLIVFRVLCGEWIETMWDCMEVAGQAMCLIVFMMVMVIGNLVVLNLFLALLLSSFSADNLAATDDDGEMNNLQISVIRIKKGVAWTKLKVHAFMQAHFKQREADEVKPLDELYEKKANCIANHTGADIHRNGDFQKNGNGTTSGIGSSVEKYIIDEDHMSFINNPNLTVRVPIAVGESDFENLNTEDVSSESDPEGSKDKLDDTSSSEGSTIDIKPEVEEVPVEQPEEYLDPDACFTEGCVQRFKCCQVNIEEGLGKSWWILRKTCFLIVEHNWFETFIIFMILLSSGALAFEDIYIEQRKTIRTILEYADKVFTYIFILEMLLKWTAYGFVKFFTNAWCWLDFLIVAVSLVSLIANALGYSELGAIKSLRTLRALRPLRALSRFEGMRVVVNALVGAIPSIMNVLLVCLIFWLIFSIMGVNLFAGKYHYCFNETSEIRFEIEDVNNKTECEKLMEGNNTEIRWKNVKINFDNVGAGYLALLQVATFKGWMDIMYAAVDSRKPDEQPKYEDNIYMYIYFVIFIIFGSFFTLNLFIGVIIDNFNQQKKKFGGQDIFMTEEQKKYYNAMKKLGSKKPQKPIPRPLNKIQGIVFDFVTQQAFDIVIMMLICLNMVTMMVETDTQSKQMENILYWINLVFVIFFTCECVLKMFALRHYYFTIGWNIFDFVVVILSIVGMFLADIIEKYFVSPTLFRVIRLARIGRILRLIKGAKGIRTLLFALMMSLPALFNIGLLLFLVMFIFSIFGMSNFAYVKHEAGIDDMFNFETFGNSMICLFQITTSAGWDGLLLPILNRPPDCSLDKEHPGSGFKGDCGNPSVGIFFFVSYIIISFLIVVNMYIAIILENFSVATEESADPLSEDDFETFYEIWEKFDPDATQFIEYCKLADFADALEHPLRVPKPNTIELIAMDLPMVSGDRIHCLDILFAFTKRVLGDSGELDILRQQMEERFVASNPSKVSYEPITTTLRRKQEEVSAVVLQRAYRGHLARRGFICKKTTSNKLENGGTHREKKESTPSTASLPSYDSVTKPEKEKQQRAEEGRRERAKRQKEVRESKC

[3] = biological target: T3, Fibroblast growth factor 14 (Homo sapiens) (UniProt Q92915); experiment: Binding affinity to human recombinant FGF14 expressed in Escherichia coli BL21 assessed as dissociation rate constant by SPR analysis; conditions: filed as modulator
T3 sequence (whole entry): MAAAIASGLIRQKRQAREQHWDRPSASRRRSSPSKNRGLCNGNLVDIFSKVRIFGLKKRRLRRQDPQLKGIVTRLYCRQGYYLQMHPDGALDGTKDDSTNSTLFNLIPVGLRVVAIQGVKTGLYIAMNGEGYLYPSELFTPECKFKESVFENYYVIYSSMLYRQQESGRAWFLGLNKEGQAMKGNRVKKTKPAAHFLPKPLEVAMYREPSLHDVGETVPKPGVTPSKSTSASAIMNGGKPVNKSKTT
How it was run: (§3)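 Biacore T100 runs with FGF14 (17,896 RU) or Nav1.6 C-tail (6,800 RU) amine-coupled on CM5 at pH 5.5. Compounds at 0.195–200 μM in PBS, 0.005% Tween-20, 2% DMSO; 50 μL/min at 25 °C. 120 s association, 150 s dissociation, DMSO calibration, blank subtraction. Rates from a Langmuir 1:1 fit; KD averages the kinetic and steady-state values. At least duplicate experiments.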

[4] = biological target: T2, Sodium channel protein type 8 subunit alpha; experiment: Modulation of recombinant human Nav1.6 C-terminal tail (1763 to 1976 residues) expressed in HEK293 cells assessed as peak current density at 30 uM incubated for 30 mins by whole cell patch clamp electrophysiology assay (reference value: -50.1 +/- 3.1 pA/pF); type: cell-based
How it was run: (§4)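 Stable HEK-Nav1.6 cells without FGF14, incubated at least 30 min in extracellular solution (mM: 140 NaCl, 3 KCl, 1 MgCl2, 1 CaCl2, 10 HEPES, 10 glucose, pH 7.3) with compound (10 or 30 μM) or 0.1% DMSO. Whole-cell recording with Cs-methanesulfonate/EGTA/NaCl/HEPES pipette solution, 70–80% compensation. Steps −100 to +60 mV; tau measured at −10 mV. Student's t-test.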
Target sequence in this assay (Q9UQD0 whole entry, looked up, the tested form may be a part): as the sequence (Q9UQD0 whole entry, looked up, the tested form may be a part) above

[5] = biological target: T2, Sodium channel protein type 8 subunit alpha; experiment: Binding affinity to human recombinant Nav1.6 C-terminal domain expressed in Escherichia coli BL21 assessed as association rate constant by SPR analysis; conditions: filed as modulator; how it was run: as §3
Target sequence in this assay (Q9UQD0 whole entry, looked up, the tested form may be a part): as the sequence (Q9UQD0 whole entry, looked up, the tested form may be a part) above

[6] = biological target: T2, Sodium channel protein type 8 subunit alpha; experiment: Modulation of recombinant human Nav1.6 C-terminal tail (1763 to 1976 residues) expressed in HEK293 cells assessed as change in time constant of fast inactivation at 10 uM incubated for 30 mins by whole cell patch clamp electrophysiology assay (reference value: 1.22 +/- 0.07 ms); type: cell-based; conditions: filed as modulator; how it was run: as §4
Target sequence in this assay (Q9UQD0 whole entry, looked up, the tested form may be a part): as the sequence (Q9UQD0 whole entry, looked up, the tested form may be a part) above

[7] = biological target: T2, Sodium channel protein type 8 subunit alpha; experiment: Binding affinity to human recombinant Nav1.6 C-terminal domain expressed in Escherichia coli BL21 assessed as dissociation constant by SPR analysis; how it was run: as §3
Target sequence in this assay (Q9UQD0 whole entry, the tested form may be a part): as the sequence (Q9UQD0 whole entry, looked up, the tested form may be a part) above

HEK293 [8] = experiment: Modulation of recombinant human FGF141b (1 to 252 residues)-recombinant human Nav1.6 C-terminal tail (1763 to 1976 residues) protein-protein interaction expressed in HEK293 cells assessed as relative luminescence value at 50 uM measured at 2 mins interval for 20 mins by split-luciferase complementation assay relative to control; type: cell-based; conditions: filed as modulator, time min 2-20
How it was run: (§5)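 Double-stable HEK293 line expressing CLuc-FGF14 and CD4-Nav1.6-C-tail-NLuc, kept on G418 and puromycin. Cells seeded for 24 h, then given compound for 1 h in serum-free, phenol red-free DMEM/F12 with a final 0.5% DMSO: 50 μM for screening, 0.25–100 μM over eight concentrations for dose-response; n = 4. D-luciferin added and read every 2 min for 20 min at 37 °C. Peak luminescence expressed as percent of per-plate DMSO mean (n = 32). IC50 from four-parameter nonlinear fit. At least 3 experiments.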

[9] = biological target: T1, Fibroblast growth factor 14/SCN8A (Homo sapiens); experiment: as §1, with “half activation voltage” for “long-term inactivation at depolarization cycle 3”, “-21.4” for “0.99”, “1 mv)” for “0.04)”; type: cell-based; how it was run: as §2
HEK293 [10] = experiment: Modulation of recombinant human FGF141b (1 to 252 residues)-recombinant human Nav1.6 C-terminal tail (1763 to 1976 residues) protein-protein interaction expressed in HEK293 cells measured at 2 mins interval for 20 mins by split-luciferase complementation assay relative to control; type: cell-based; conditions: filed as modulator, time min 2-20; how it was run: as §5
[11] = biological target: T2, Sodium channel protein type 8 subunit alpha; experiment: (§6) Modulation of recombinant human Nav1.6 C-terminal tail (1763 to 1976 residues) expressed in HEK293 cells assessed as peak current density at 10 uM incubated for 30 mins by whole cell patch clamp electrophysiology assay (reference value: -50.1 +/- 3.1 pA/pF); type: cell-based; conditions: filed as modulator; how it was run: as §4
Target sequence in this assay (Q9UQD0 whole entry, looked up, the tested form may be a part): as the sequence (Q9UQD0 whole entry, looked up, the tested form may be a part) above

HEK293 [12] = experiment: Inhibition of full-length Photinus pyralis luciferase transfected in HEK293 cells at 25 uM incubated for 1 hrs by split-luciferase complementation assay; type: cell-based
How it was run: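 HEK293 cells transfected with full-length Photinus pyralis luciferase, then treated 1 h with 25 μM compound (n = 4) or 0.5% DMSO (n = 32). Luminescence read after D-luciferin addition, as in the LCA, normalized to per-plate DMSO controls. One-way ANOVA with Dunnett's test.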

[13] = biological target: T2, Sodium channel protein type 8 subunit alpha; experiment: Modulation of recombinant human Nav1.6 C-terminal tail (1763 to 1976 residues) expressed in HEK293 cells assessed as steady state half inactivation voltage at 10 uM incubated for 30 mins by whole cell patch clamp electrophysiology assay (reference value: -62 +/- 1.3 mV); type: cell-based; how it was run: as §4
Target sequence in this assay (Q9UQD0 whole entry, looked up, the tested form may be a part): as the sequence (Q9UQD0 whole entry, looked up, the tested form may be a part) above

[14] = biological target: T3, Fibroblast growth factor 14 (Homo sapiens); experiment: Binding affinity to human recombinant FGF14 expressed in Escherichia coli BL21 assessed as assessed as induction of protein denaturation by measuring change in melting temperature at 50 uM by fluorescent dye based thermal shift assay; conditions: filed as modulator
[15] = biological target: T4, Fibroblast growth factor 14 (Homo sapiens, UniProt Q92915); experiment: Binding affinity to human recombinant FGF14 expressed in Escherichia coli BL21 assessed as dissociation constant by SPR analysis; how it was run: as §3
T4 sequence (Q92915 whole entry): T3 sequence (whole entry)

[16] = biological target: T1, Fibroblast growth factor 14/SCN8A (Homo sapiens); experiment: as §6, with “1976 residues)-FGF14 (64 to 252” for “1976”, “residues) protein-protein interaction” for “residues)”, “-19.3” for “-50.1”, “1.3)” for “3.1 pA/pF)”; type: cell-based; how it was run: as §2
[17] = biological target: T3, Fibroblast growth factor 14 (Homo sapiens); experiment: Binding affinity to human recombinant FGF14 expressed in Escherichia coli BL21 assessed as association rate constant by SPR analysis; conditions: filed as modulator; how it was run: as §3
[18] = biological target: T1, Fibroblast growth factor 14/SCN8A (Homo sapiens); experiment: Modulation of recombinant human Nav1.6 C-terminal tail (1763 to 1976 residues)-FGF14 (64 to 252 residues) protein-protein interaction expressed in HEK293 cells assessed as change in time constant of inactivation at 10 uM incubated for 30 mins by cell patch clamp electrophysiology assay (reference value: 1.58 +/- 0.18 ms); type: cell-based; conditions: filed as modulator; how it was run: as §2

T1 sequence (Q9UQD0 whole entry, looked up, one chain of several, the tested form may be a part): as the sequence (Q9UQD0 whole entry, looked up, the tested form may be a part) above

Question: What does the source list for COC(=O)[C@@H](NC(=O)[C@H](CCC(=O)OC(C)(C)C)NC(=O)[C@H](CC(C)C)NC(=O)[C@@H]1CCCN1C(=O)C12CC3CC(CC(C3)C1)C2)C(C)C (Adamantane1carbonyl-PLE(OtBu)V-OMe)?
Answer: Activity [1]: 0.81; Activity [2]: 0.87; K [3]: 9.33 10^-3/s; Activity [4]: -17.9 pA/pF; K [5]: 6.23 10^4/M/s; K [6]: 1.45 ms; Kd [7]: 16.4 µM; Activity (HEK293 [8]): 4.7%; Activity [9]: -21.6 mV; Efficacy (HEK293 [10]): 96.1%; Activity [11]: -25.8 pA/pF; inhibition (HEK293 [12]): inactive; Activity [13]: -55.2 mV; ΔTm [14]: -2.27 °C; Kd [15]: 4.05 µM; Activity [16]: -38.8 pA/pF; K [17]: 4.66 10^3/M/s; K [18]: 1 ms
